# PubChem BioAssay AID493187 (Sanford-Burnham Center for Chemical Genomics, 2011)
# Screen size: about 340,000 compounds; about 190 (0.056%) were called active.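 The calls were made as follows: active = activation of 40% or more at 20 µM, a change of -40% or lower; inactive = the rest.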 This excerpt belongs to a sample that is enriched for actives.
# Biological target: Hexokinase HKDC1 (Homo sapiens) (UniProt Q2TB90)
# Experiment: HKDC1 hexokinase activators, primary screen, biochemical, fluorescence, uHTS (AID 493187)
# Details: recombinant HKDC1, G6PDH/diaphorase resazurin fluorescence; at 20 µM; hits give low values
# Summary of the method: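 system = in-house human HKDC1 enzyme, G6PDH and diaphorase coupling enzymes | amount = HKDC1 5 µg/mL | measured by = resorufin fluorescence from 100 µM resazurin, NADP 1 mM, Ex 525/Em 613 nm | times = enzyme reaction 90 min, room temperature, in dark | doses = single compound dose of 20 µM, 1% DMSO final | medium = Tris/MgCl2 buffer, pH 8.0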
# Sequence of Hexokinase HKDC1 (Homo sapiens) (Q2TB90 whole entry, looked up): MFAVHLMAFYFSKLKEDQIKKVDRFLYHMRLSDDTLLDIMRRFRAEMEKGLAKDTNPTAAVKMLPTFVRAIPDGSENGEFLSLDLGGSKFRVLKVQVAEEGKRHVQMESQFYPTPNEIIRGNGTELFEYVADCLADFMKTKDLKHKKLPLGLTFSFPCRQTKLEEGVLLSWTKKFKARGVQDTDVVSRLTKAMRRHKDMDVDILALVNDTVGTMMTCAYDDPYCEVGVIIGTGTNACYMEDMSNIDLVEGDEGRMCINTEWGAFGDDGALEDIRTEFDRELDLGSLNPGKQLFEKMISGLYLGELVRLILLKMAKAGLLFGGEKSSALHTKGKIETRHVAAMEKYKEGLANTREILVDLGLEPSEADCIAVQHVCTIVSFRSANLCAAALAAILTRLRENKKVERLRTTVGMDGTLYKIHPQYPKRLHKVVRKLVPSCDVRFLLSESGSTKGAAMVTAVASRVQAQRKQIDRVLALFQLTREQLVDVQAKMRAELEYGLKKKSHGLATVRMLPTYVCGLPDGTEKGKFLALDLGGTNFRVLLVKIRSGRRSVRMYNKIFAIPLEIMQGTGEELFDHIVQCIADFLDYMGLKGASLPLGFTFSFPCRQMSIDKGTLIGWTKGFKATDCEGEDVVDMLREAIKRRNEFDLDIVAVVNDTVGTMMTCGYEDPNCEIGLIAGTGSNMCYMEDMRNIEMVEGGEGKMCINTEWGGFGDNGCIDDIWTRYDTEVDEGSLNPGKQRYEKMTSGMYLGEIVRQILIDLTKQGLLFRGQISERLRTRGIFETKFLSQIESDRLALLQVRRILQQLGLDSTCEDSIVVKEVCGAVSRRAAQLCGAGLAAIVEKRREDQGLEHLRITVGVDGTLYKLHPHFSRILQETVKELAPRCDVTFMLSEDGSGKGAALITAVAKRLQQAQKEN
row,Structure (SMILES),"activity change, negative = activation"
1,CC(=O)OC1C2(CC3N4C(=O)C5(CO)SSC4(CC31O)C(=O)N5C)OC(C)C(C)(C)C2=O (stereo unspecified),-42.1% (active)
